From ChEMBL document CHEMBL1124186, “Synthesis and evaluation of tylosin-related macrolides modified at the aldehyde function: a new series of orally effective antibiotics” (1988)
Converted amounts (≈) assume the structure as drawn.

Experiments:
[1] = test system: Streptococcus pyogenes; assay: In vivo effective dose against experimental infections in rodent caused by Streptococcus pyogenes C203 when administered sc; type: functional
[2] = test system: Prevotella melaninogenica; assay: In vitro antimicrobial activity against anaerobic bacteria bacteroides melaninogenicus 2736; type: functional
[3] = test system: Streptococcus; assay: In vitro antimicrobial activity against aerobic bacteria Streptococcus D 8043; type: functional
[4] = test system: Phocaeicola vulgatus; assay: In vitro antimicrobial activity against anaerobic bacteria bacteroides vulgatus 1211; type: functional
[5] = test system: Staphylococcus aureus; assay: In vitro antimicrobial activity against aerobic bacteria Staphylococcus aureus V135; type: functional
[6] = test system: Bacteroides fragilis; assay: In vitro antimicrobial activity against anaerobic bacteria bacteroides fragilis 1936B,; type: functional
[7] = test system: Rattus norvegicus; assay: Peripheral plasma levels in rats after oral administration of 100 mg/kg dose for 0.25 hr; type: functional, organism-based; set-up: dose 100 mg/kg
Outline: (§1)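 Rats received 100 mg/kg orally and were sampled for peripheral plasma. Concentrations were measured by Micrococcus luteus agar-diffusion microbiological assay in Antibiotic Medium 1, with zone sizes converted using the standard curve for the appropriate compound. Each value is the average of three rats per time point.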

[8] = test system: Mus musculus; assay: Peripheral plasma levels in mice after oral administration of 100 mg/kg dose for 2 hr; type: functional, organism-based; set-up: dose 100 mg/kg
Outline: (§2)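 Mice were given the compound orally and sampled for peripheral plasma at each time point. Plasma was assayed microbiologically against Micrococcus luteus seeded in Antibiotic Medium 1. Inhibition zone sizes were read, and concentrations were calculated from each compound's own standard curve. Each value is the mean of five mice per time point.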

[9] = test system: Mus musculus; assay: Peripheral plasma levels in mice after oral administration of 50 mg/kg dose for 1 hr; type: functional, organism-based; set-up: dose 50 mg/kg; outline: as §2
[10] = test system: Streptococcus; assay: In vitro antimicrobial activity against aerobic bacteria Streptococcus D 2041; type: functional
[11] = test system: Fusobacterium; assay: In vitro antimicrobial activity against anaerobic bacteria fusobacterium symbiosum 1470; type: functional
[12] = test system: Streptococcus pneumoniae; assay: In vitro antimicrobial activity against aerobic bacteria Streptococcus pneumoniae B1-438; type: functional, streptococcus pneum
[13] = test system: Anaerococcus prevotii; assay: In vitro antimicrobial activity against anaerobic bacteria peptococcus prevoti 1281; type: functional
[14] = test system: Haemophilus parainfluenzae; assay: In vitro antimicrobial activity against aerobic bacteria Haemophilus parainfluenzae 9796; type: functional
[15] = test system: Staphylococcus epidermidis; assay: In vitro antimicrobial activity against aerobic bacteria Streptococcus epi 222; type: functional
[16] = test system: Rattus norvegicus; assay: Peripheral plasma levels in rats after oral administration of 100 mg/kg dose for 4 hr; type: functional, organism-based; set-up: dose 100 mg/kg; outline: as §1
[17] = test system: Clostridium septicum; assay: In vitro antimicrobial activity against anaerobic bacteria clostridium septicum 1128; type: functional
[18] = test system: Staphylococcus epidermidis; assay: In vitro antimicrobial activity against aerobic bacteria Streptococcus epi 270; type: functional
[19] = test system: Peptoniphilus asaccharolyticus; assay: In vitro antimicrobial activity against anaerobic bacteria peptococcus asaccharolyticus 1302; type: functional
[20] = test system: Staphylococcus aureus; assay: In vitro antimicrobial activity against aerobic bacteria Staphylococcus aureus V140,; type: functional
[21] = test system: Haemophilus influenzae; assay: In vitro antimicrobial activity against aerobic bacteria Haemophilus influenzae 465; type: functional
[22] = test system: Staphylococcus aureus; assay: In vitro antimicrobial activity against aerobic bacteria Staphylococcus aureus X400; type: functional
[23] = test system: Mus musculus; assay: Peripheral plasma levels in mice after oral administration of 100 mg/kg dose for 1 hr; type: functional, organism-based; set-up: dose 100 mg/kg; outline: as §2
[24] = test system: Bacteroides fragilis; assay: In vitro antimicrobial activity against anaerobic bacteria bacteroides fragilis 1877; type: functional
[25] = test system: Fusobacterium necrophorum; assay: In vitro antimicrobial activity against anaerobic bacteria usobacterium necrophorum 6054A; type: functional
[26] = test system: Eikenella corrodens; assay: In vitro antimicrobial activity against anaerobic bacteria bacteroides corrodens 1874; type: functional
[27] = test system: Haemophilus influenzae; assay: In vitro antimicrobial activity against aerobic bacteria Haemophilus influenzae 76; type: functional
[28] = test system: Rattus norvegicus; assay: Peripheral plasma levels in rats after oral administration of 100 mg/kg dose for 2 hr; type: functional, organism-based; set-up: dose 100 mg/kg; outline: as §1
[29] = test system: Rattus norvegicus; assay: Peripheral plasma levels in rats after oral administration of 100 mg/kg dose for 1 hr; type: functional, organism-based; set-up: dose 100 mg/kg; outline: as §1
[30] = test system: Rattus norvegicus; assay: Peripheral plasma levels in rats after oral administration of 100 mg/kg dose for 0.5 hr; type: functional, organism-based; set-up: dose 100 mg/kg; outline: as §1
[31] = test system: Mus musculus; assay: Peripheral plasma levels in mice after oral administration of 50 mg/kg dose for 2 hr; type: functional, organism-based; set-up: dose 50 mg/kg; outline: as §2
[32] = test system: Mus musculus; assay: Peripheral plasma levels in mice after oral administration of 100 mg/kg dose for 0.5 hr; type: functional, organism-based; set-up: dose 100 mg/kg; outline: as §2
[33] = test system: Staphylococcus aureus; assay: In vivo effective dose against experimental infections in mice Staphylococcus aureus X1 when administered orally; type: functional; settings: po
[34] = test system: Clostridium perfringens; assay: In vitro antimicrobial activity against anaerobic bacteria clostridium perfringens 81,; type: functional
[35] = test system: Mus musculus; assay: Peripheral plasma levels in mice after oral administration of 100 mg/kg dose for 0.25 hr; type: functional, organism-based; set-up: dose 100 mg/kg; outline: as §2
[36] = test system: Staphylococcus aureus; assay: In vitro antimicrobial activity against aerobic bacteria Staphylococcus aureus 513E; type: functional
[37] = test system: Mus musculus; assay: Peripheral plasma levels in mice after oral administration of 50 mg/kg dose for 0.25 hr; type: functional, organism-based; set-up: dose 50 mg/kg; outline: as §2
[38] = test system: Collinsella aerofaciens; assay: In vitro antimicrobial activity against anaerobic bacteria eubacterium aerofaciens 1235; type: functional
[39] = test system: Clostridioides difficile; assay: In vitro antimicrobial activity against anaerobic bacteria Clostridium difficile 2994; type: functional
[40] = test system: Streptococcus pneumoniae; assay: In vivo effective dose against experimental infections in mice Strep. pneumoniae park when administered sc; type: functional
[41] = test system: Haemophilus influenzae; assay: In vitro antimicrobial activity against aerobic bacteria Haemophilus influenzae MX366,; type: functional
[42] = test system: Streptococcus; assay: In vitro antimicrobial activity against aerobic bacteria Streptococcus D 9960; type: functional
[43] = test system: Streptococcus pneumoniae; assay: In vitro antimicrobial activity against Streptococcus pneumoniae; type: functional
[44] = test system: Bacteroides fragilis; assay: In vitro antimicrobial activity against anaerobic bacteria bacteroides fragilis 111; type: functional
[45] = test system: Streptococcus; assay: In vitro antimicrobial activity against aerobic bacteria Streptococcus B 14; type: functional
[46] = test system: Streptococcus pyogenes; assay: In vitro antimicrobial activity against Streptococcus pyogenes C203; type: functional
[47] = test system: Enterococcus faecium; assay: In vitro antimicrobial activity against Streptococcus faecium X66; type: functional, streptococcus fae-cium
[48] = test system: Staphylococcus aureus; assay: In vivo effective dose against experimental infections in mice Staphylococcus aureus X1 when administered sc; type: functional
[49] = test system: Chlamydia trachomatis; assay: In vitro antimicrobial activity against chlamydia trachomatis.; type: functional
[50] = test system: Streptococcus; assay: In vitro antimicrobial activity against aerobic bacteria Streptococcus B 5; type: functional
[51] = test system: Peptostreptococcus anaerobius; assay: In vitro antimicrobial activity against anaerobic bacteria eubacterium peptostreptococcus anaerobius 1428,; type: functional
[52] = test system: Mus musculus; assay: Peripheral plasma levels in mice after oral administration of 50 mg/kg dose for 0.5 hr; type: functional, organism-based; set-up: dose 50 mg/kg; outline: as §2
[53] = test system: Streptococcus pneumoniae; assay: In vivo effective dose against experimental infections in mice Strep. pneumoniae park when administered orally; type: functional; settings: po
[54] = In vitro antimicrobial activity against anaerobic bacteria peptostreptococcus intermedius 1264; type: functional
[55] = test system: Bacteroides thetaiotaomicron; assay: In vitro antimicrobial activity against anaerobic bacteria bacteroides thetaiotaomicron 1438; type: functional
[56] = test system: Haemophilus influenzae; assay: In vitro antimicrobial activity against Haemophilus influenzae.; type: functional
[57] = test system: Staphylococcus aureus; assay: In vitro antimicrobial activity against aerobic bacteria Staphylococcus aureus V41; type: functional
[58] = test system: Cutibacterium acnes; assay: In vitro antimicrobial activity against anaerobic bacteria propionibacterium acnes 79; type: functional
[59] = test system: Mus musculus; assay: Peripheral plasma levels in mice after oral administration of 50 mg/kg dose for 4 hr; type: functional, organism-based; set-up: dose 50 mg/kg; outline: as §2
[60] = test system: Mus musculus; assay: Peripheral plasma levels in mice after oral administration of 100 mg/kg dose for 4 hr; type: functional, organism-based; set-up: dose 100 mg/kg; outline: as §2
[61] = test system: Staphylococcus aureus; assay: In vitro antimicrobial activity against Staphylococcus aureus X1; type: functional
[62] = test system: Staphylococcus epidermidis; assay: In vitro antimicrobial activity against Staphylococcus epidermidis EPI1; type: functional
[63] = test system: Streptococcus pyogenes; assay: In vivo effective dose against experimental infections in rodent caused by Streptococcus pyogenes C203 when administered orally; type: functional; settings: po
[64] = test system: Prevotella melaninogenica; assay: In vitro antimicrobial activity against anaerobic bacteria bacteroides melaninogenicus 1856,; type: functional

Structure (SMILES): CC[C@H]1OC(=O)C[C@@H](O)[C@H](C)[C@@H](O[C@@H]2O[C@H](C)[C@@H](O)[C@H](N(C)C)[C@H]2O)[C@@H](CCCl)C[C@@H](C)C(=O)/C=C/C(C)=C/[C@@H]1CO[C@@H]1O[C@H](C)[C@@H](O)[C@@H](OC)[C@H]1OC
- ED50 [1]: 0.7 mg/kg
- MIC [2]: 2 µg/mL (≈ 2.52 µM)
- MIC [3]: 4 µg/mL (≈ 5.05 µM)
- MIC [4]: 1 µg/mL (≈ 1.26 µM)
- MIC [5]: 0.25 µg/mL (≈ 0.315 µM)
- MIC [6]: 2 µg/mL (≈ 2.52 µM)
- Concentration [7]: 5.4 µg/mL
- Concentration [8]: 1.5 µg/mL
- Concentration [9]: 0.3 µg/mL
- MIC [10]: 16 µg/mL (≈ 20.2 µM)
- MIC [11]: 2 µg/mL (≈ 2.52 µM)
- MIC [12]: > 128 µg/mL
- MIC [13]: 1 µg/mL (≈ 1.26 µM)
- MIC [14]: 32 µg/mL (≈ 40.4 µM)
- MIC [15]: 0.6 µg/mL (≈ 0.757 µM)
- Concentration [16]: 7.7 µg/mL
- MIC [17]: < 0.5 µg/mL
- MIC [18]: > 128 µg/mL
- MIC [19]: 2 µg/mL (≈ 2.52 µM)
- MIC [20]: 0.25 µg/mL (≈ 0.315 µM)
- MIC [21]: 16 µg/mL (≈ 20.2 µM)
- MIC [22]: 0.12 µg/mL (≈ 0.151 µM)
- Concentration [23]: 2.8 µg/mL
- MIC [24]: 2 µg/mL (≈ 2.52 µM)
- MIC [25]: 8 µg/mL (≈ 10.1 µM)
- MIC [26]: 2 µg/mL (≈ 2.52 µM)
- MIC [27]: 16 µg/mL (≈ 20.2 µM)
- Concentration [28]: 12.7 µg/mL
- Concentration [29]: 9.4 µg/mL
- Concentration [30]: 8.8 µg/mL
- Concentration [31]: 0.4 µg/mL
- Concentration [32]: 6.4 µg/mL
- ED50 [33]: 9 mg/kg
- MIC [34]: < 0.5 µg/mL
- Concentration [35]: 8.4 µg/mL
- MIC [36]: 0.12 µg/mL (≈ 0.151 µM)
- Concentration [37]: 0.3 µg/mL
- MIC [38]: 4 µg/mL (≈ 5.05 µM)
- MIC [39]: < 0.5 µg/mL
- ED50 [40]: > 20 mg/kg
- MIC [41]: 16 µg/mL (≈ 20.2 µM)
- MIC [42]: 8 µg/mL (≈ 10.1 µM)
- MIC [43]: 1 µg/mL (≈ 1.26 µM)
- MIC [44]: 2 µg/mL (≈ 2.52 µM)
- MIC [45]: 64 µg/mL (≈ 80.8 µM)
- MIC [46]: 0.25 µg/mL (≈ 0.315 µM)
- MIC [47]: 8 µg/mL (≈ 10.1 µM)
- ED50 [48]: 1.8 mg/kg
- MIC [49]: 0.25 µg/mL (≈ 0.315 µM)
- MIC [50]: > 128 µg/mL
- MIC [51]: < 0.5 µg/mL
- Concentration [52]: 0.4 µg/mL
- ED50 [53]: > 50 mg/kg
- MIC [54]: 2 µg/mL (≈ 2.52 µM)
- MIC [55]: 2 µg/mL (≈ 2.52 µM)
- MIC [56]: 16 µg/mL (≈ 20.2 µM)
- MIC [57]: 0.12 µg/mL (≈ 0.151 µM)
- MIC [58]: 16 µg/mL (≈ 20.2 µM)
- Concentration [59]: < 0.1 µg/mL
- Concentration [60]: 0.3 µg/mL
- MIC [61]: 0.25 µg/mL (≈ 0.315 µM)
- MIC [62]: 0.12 µg/mL (≈ 0.151 µM)
- ED50 [63]: 5 mg/kg
- MIC [64]: 1 µg/mL (≈ 1.26 µM)
